# Residue numbers refer to the chain shown, from its start.
# Legend:
# AURORA-B = AURORA-B (Homo sapiens, UniProt Q96GD4); assay: AURORA-B-NanoLuc target engagement assay; type: binding; settings: AURORA-B EC50 (µM), HEK293 cells, energy transfer probe, 2 hours, mean ± s.e.m, n = 2
# AURORA-A^Imut = target: T1, AURORA-A^Imut (Homo sapiens, UniProt O14965, A267W/E239R/F157E/I158E/I57V/K153E/K156E/K224E/P191W/R137E/R189E/R375E/S266W); assay: Depletion of AURORA-A interface mutant in MV4-11 cells; type: cell-based; settings: 12 mutated amino acids in the presumed interface with CEREBLON
# T1 sequence (O14965 1-403 I57V/R137E/K153E/K156E/F157E/I158E/R189E/P191W/K224E/E239R/S266W/A267W/R375E): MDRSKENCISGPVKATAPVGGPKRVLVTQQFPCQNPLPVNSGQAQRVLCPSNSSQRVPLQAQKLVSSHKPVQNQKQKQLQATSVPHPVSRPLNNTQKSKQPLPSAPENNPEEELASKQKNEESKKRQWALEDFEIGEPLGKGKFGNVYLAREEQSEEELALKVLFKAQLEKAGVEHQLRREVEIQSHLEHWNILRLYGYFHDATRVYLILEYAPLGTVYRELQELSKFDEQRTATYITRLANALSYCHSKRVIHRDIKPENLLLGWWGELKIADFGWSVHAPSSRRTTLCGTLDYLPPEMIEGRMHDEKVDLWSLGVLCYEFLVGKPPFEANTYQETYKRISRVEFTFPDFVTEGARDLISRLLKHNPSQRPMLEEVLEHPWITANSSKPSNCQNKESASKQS
# In short: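 HiBiT-tagged wild-type or mutant AURORA-A was expressed stably in MV4-11 cells (infected twice, 24 h apart, selected 72 h after infection). Cells were exposed to serial dilutions of the test compound for 6 h and lysed with lytic detection reagent containing the LgBiT fragment. Luminescence was then read. DC50 and DCmax were derived from the concentration–response data.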
# AURORA-A^D274N = target: T2, AURORA-A^D274N (Homo sapiens, UniProt O14965, D274N); assay: Immunoblot of HA-tagged kinase-dead AURORA-A^D274N; type: cell-based; settings: 1 µM, 18 hours
# T2 sequence (O14965 1-403 D274N): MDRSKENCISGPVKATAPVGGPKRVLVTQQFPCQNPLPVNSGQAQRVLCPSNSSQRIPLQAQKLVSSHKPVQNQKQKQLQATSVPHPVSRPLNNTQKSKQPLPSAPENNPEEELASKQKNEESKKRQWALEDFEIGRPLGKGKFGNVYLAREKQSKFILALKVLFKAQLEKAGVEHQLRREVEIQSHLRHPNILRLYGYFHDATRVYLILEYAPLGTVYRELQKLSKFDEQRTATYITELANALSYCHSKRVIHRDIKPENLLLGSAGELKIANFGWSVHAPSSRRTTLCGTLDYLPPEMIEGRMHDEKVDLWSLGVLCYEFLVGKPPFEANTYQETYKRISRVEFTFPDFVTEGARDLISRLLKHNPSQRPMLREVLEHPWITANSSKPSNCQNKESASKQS
# IMR5 cells = assay: BrdU/PI flow cytometry, cell cycle distribution of IMR5 cells; type: cell-based, human; settings: IMR5 cells without ectopic AURORA-A, 1 µM, 18 hours
# In short: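 Cells were pulsed with 10 µM BrdU for 1 h, washed in ice-cold PBS and fixed overnight in 80% ethanol at −20 °C. After a 1% BSA/PBS-T wash, they were stained 30 min at 37 °C with RNase A (24 µg/ml) and propidium iodide (54 µM), then analysed by flow cytometry. For IMR5, the EtOH-treated cells of the doxycycline-inducible line served as the non-overexpressing cells.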
# MV4-11 cells [1] = assay: Annexin/PI flow cytometry, MV4-11 cells; type: cell-based, human; settings: 0.5 µM, 72 hours
# In short: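 MV4-11 cells were collected together with their culture medium, washed in ice-cold PBS and stained with Annexin V/Pacific Blue in HEPES/NaCl/CaCl2 binding buffer for 15 min at room temperature in the dark. Propidium iodide in buffer was added before flow cytometry. Early (annexin+, PI−) and late (annexin+, PI+) apoptotic cells were counted over 50,000 events.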
# MV4-11 cells [2] = assay: Quantitative SILAC mass spectrometry: relative protein abundance in MV4-11 cells; type: cell-based, human; settings: 0.1 µM
# [3] = target: AURORA-A-CEREBLON complex (Homo sapiens, UniProt O14965+Q96SW2); assay: HA immunoprecipitation of AURORA-A, co-precipitated CEREBLON; type: binding; settings: MV4-11 cell extracts, 0.5 µM degrader
# AURORA-A-CEREBLON complex, sequence (O14965 whole entry): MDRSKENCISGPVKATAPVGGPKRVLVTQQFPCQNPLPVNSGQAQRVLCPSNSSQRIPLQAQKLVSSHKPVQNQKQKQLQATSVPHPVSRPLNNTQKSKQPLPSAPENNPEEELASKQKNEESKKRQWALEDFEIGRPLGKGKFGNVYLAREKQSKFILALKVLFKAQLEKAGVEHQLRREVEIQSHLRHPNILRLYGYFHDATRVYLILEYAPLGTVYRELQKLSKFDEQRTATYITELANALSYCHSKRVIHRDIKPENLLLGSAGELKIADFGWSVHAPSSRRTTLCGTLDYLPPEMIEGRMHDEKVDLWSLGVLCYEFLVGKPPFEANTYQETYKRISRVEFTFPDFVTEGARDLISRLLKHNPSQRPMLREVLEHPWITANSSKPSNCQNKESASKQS
# AURORA-A-CEREBLON complex, sequence (Q96SW2 whole entry): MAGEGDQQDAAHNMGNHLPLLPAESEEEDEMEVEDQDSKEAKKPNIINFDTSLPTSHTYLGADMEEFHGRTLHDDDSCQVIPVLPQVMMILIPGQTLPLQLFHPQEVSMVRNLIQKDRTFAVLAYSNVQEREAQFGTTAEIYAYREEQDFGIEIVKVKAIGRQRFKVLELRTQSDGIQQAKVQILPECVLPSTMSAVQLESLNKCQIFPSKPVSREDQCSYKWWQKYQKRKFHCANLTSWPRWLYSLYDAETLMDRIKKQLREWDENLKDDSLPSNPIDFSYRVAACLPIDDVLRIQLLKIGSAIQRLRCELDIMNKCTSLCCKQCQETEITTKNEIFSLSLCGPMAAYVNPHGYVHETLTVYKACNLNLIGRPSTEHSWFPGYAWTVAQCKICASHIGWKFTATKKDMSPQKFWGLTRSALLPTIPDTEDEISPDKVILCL
# AURORA-A-CEREBLON complex, sequence (Q16531 whole entry partner): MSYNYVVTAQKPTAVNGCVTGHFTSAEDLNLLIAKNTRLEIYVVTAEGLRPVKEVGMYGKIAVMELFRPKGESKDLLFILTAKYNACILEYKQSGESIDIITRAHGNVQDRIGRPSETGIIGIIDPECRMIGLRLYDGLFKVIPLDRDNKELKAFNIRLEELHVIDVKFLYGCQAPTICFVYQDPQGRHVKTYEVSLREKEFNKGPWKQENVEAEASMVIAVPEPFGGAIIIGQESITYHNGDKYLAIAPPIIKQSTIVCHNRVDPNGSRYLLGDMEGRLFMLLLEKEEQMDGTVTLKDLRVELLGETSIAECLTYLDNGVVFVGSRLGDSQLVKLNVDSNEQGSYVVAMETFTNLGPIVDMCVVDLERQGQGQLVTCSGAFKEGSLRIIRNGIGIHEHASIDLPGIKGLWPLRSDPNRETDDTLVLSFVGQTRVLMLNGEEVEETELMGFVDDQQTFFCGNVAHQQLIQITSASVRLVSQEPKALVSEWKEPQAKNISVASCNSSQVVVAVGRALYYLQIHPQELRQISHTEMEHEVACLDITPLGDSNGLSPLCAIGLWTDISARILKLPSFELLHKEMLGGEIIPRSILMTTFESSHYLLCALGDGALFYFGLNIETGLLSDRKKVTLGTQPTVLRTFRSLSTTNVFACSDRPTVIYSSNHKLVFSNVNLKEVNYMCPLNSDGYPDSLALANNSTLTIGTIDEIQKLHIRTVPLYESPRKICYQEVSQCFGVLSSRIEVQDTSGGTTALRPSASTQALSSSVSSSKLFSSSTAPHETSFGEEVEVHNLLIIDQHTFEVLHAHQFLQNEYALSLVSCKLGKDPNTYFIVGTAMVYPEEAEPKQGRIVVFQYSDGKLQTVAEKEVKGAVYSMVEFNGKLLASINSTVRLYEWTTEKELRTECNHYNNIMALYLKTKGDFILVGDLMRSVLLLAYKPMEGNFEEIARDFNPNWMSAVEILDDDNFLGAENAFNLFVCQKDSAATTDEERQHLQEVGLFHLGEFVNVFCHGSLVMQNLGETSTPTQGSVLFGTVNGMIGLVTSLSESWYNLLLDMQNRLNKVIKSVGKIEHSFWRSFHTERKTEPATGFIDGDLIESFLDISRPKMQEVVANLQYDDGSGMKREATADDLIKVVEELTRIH
# AURORA-A = target: T3, AURORA-A (Homo sapiens, UniProt O14965); assay: Immunoblot of AURORA-A in U2OS, HLE and IMR5 cells; type: cell-based; settings: HLE and IMR5 cell lines
# T3 sequence (O14965 1-403): T2 sequence (O14965 1-403 D274N) with N274D
# In short: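 U2OS and HLE cells were exposed to a range of concentrations for 6 h. IMR5 cells were exposed for 6 h, or at 1 µM alongside siRNA knockdown of AURORA-A/B. Lysis was in RIPA buffer for 20 min at 4 °C, and protein was quantified by BCA. Samples were separated by Bis-Tris PAGE, blotted onto PVDF, blocked in 5% milk/TBS-T and probed overnight at 4 °C.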
# AURORA-B, sequence (Q96GD4 whole entry): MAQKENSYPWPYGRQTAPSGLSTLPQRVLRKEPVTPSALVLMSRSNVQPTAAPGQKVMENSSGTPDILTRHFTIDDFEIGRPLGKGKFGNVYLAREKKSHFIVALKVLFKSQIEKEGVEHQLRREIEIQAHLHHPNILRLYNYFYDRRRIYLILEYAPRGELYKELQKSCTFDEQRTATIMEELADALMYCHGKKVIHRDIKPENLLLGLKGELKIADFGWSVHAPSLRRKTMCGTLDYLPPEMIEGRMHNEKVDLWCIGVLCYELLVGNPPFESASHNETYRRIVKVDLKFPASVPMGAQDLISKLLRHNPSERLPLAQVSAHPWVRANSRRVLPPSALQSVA
smiles,measurement,setting,value
COc1cc(Nc2ncc3c(n2)-c2ccc(Cl)cc2C(c2c(F)cccc2OC)=NC3)ccc1C(=O)NCCOCCOCCNC(=O)COc1cccc2c1C(=O)N(C1CCC(=O)NC1=O)C2=O (stereo not drawn) [JB170],EC50,AURORA-B,1.4 µM
same,JB170-mediated depletion of AURORA-A^Imut,AURORA-A^Imut,not depleted
same,depletion of AURORA-A^D274N,AURORA-A^D274N,depleted by JB170 to a similar degree as the unmutated protein
same,cell cycle distribution,IMR5 cells,"induced an accumulation of BrdU-negative cells in S-phase, but did not induce G2/M arrest"
same,annexin-positive cells,MV4-11 cells [1],56%
same,"destabilization of CEREBLON neosubstrates (GSPT1, CSNK1A1, ZFP91, IZKF1/3)",MV4-11 cells [2]; 6 hours,none was destabilized
same,"depletion of other proteins (p<0.05, log2FC<-1)","MV4-11 cells [2]; 6 hours, 4,259 proteins, including AURORA-B",no additional protein was depleted
same,CEREBLON co-precipitation with HA-tagged AURORA-A,[3],efficient CEREBLON co-precipitation
same,AURORA-A depletion (in words),AURORA-A,rapid AURORA-A depletion in all cases
